According to PMC4664024 (Blood Coagulation & Fibrinolysis, 2015):
Read-outs that look alike come from different tables or passages of the source.

What was measured:
[1] = type: in vivo, human
[2] = healthy Japanese individuals, cited from earlier work
[3] = molecular target: exogenous bovine Xa (Bos taurus, UniProt P00743); experiment: Plasma concentration by functional anti-Xa test in orthopaedic patients; type: in vivo; details: for range of concentrations observed with the anti-Xa functional tests: T0, before starting the treatment
[4] = tested on: activated partial thromboplastin clotting time (aPTT); experiment: Activated partial thromboplastin time; type: in vivo, human; details: at peak concentration and at steady state (T2–T3)
Procedure, shortened: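 Blood drawn the day before surgery (T0), then 2 h ± 10 min post-dose on day 4 ± 1 (T2) and day 7 ± 1 (T3). aPTT (s) run on an automated coagulation analyser. Reported as median and 25th–75th percentiles; Wilcoxon signed-rank test for repeated measures.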

exogenous bovine Xa, sequence (P00743 234-492 limits assumed): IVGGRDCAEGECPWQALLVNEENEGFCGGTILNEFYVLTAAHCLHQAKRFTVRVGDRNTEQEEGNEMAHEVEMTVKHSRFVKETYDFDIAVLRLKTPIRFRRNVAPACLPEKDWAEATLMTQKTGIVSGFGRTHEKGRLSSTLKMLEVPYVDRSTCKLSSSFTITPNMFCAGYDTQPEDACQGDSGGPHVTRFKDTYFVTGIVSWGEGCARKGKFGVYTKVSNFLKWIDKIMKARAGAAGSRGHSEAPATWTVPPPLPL
exogenous bovine Xa, sequence (P00743 41-180 limits assumed): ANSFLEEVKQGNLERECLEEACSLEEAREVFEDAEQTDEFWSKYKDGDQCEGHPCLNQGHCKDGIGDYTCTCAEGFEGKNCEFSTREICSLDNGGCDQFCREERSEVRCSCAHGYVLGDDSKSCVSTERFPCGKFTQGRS

Cmax ([1]; human, plasma, oral, 2.5 mg) | plasma concentration by anti-Xa functional assay, arithmetic mean and SD ([3]; T0 (D−1), before starting the treatment) | range of concentrations observed with the anti-Xa functional tests [3] | interindividual variation in the Cmax (coefficient of variation) ([1]; T1, first intake the day after surgery) | Structure (SMILES) | minimum period before reaching the steady state ([2]; 2.5 mg twice daily) | Cmax ([2]; after 7 days of 2.5-mg twice-daily treatment) | Cmax ([2]; after a first intake of 2.5 mg) | mean increase in aPTT [4]
75 ± 37 ng/mL | 6 ± 7.5 ng/mL | 0 to 24 ng/mL | – | COc1ccc(-n2nc(C(N)=O)c3c2C(=O)N(c2ccc(N4CCCCC4=O)cc2)CC3)cc1 [Apixaban] | ≥ 3 treatment days | 84 ng/mL | 51 ± 25 ng/mL | 6 s
– | – | 0 to 25 ng/mL | around 100% | O=C(NC[C@H]1CN(c2ccc(N3CCOCC3=O)cc2)C(=O)O1)c1ccc(Cl)s1 [Rivaroxaban] | – | – | – | 15 s
